The values that follow come from ChEMBL document CHEMBL4339228, “Identification of Isoform 2 Acid-Sensing Ion Channel Inhibitors as Tool Compounds for Target Validation Studies in CNS” (ACS Med Chem Lett, 2019).

The target of series [1] is T1, Acid-sensing ion channel 1 (Mus musculus, UniProt Q6NXK8).
T1 sequence (Q6NXK8 whole entry): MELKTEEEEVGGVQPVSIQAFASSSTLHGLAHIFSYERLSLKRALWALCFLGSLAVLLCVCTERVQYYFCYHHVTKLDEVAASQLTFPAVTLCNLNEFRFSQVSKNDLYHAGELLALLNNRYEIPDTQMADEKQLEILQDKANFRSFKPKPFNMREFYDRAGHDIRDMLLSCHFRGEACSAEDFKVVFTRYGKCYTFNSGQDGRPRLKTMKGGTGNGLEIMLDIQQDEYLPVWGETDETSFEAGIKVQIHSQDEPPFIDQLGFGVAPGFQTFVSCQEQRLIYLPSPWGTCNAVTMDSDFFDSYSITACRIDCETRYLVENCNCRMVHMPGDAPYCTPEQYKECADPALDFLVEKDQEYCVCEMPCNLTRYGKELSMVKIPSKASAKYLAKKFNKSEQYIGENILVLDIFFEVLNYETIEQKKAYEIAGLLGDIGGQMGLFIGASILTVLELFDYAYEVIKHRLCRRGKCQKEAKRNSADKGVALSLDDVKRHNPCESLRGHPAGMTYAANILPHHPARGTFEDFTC
Put plainly: Inhibition of pH 6.6-stimulated mouse ASIC1a homomer expressed in CHOK1 cells assessed as reduction in channel activation by VSD fluorescence assay. Format: cell-based.

Series [2] has as its target T2, Acid-sensing ion channel 2 (Mus musculus, UniProt Q925H0).
T2 sequence (Q925H0 whole entry): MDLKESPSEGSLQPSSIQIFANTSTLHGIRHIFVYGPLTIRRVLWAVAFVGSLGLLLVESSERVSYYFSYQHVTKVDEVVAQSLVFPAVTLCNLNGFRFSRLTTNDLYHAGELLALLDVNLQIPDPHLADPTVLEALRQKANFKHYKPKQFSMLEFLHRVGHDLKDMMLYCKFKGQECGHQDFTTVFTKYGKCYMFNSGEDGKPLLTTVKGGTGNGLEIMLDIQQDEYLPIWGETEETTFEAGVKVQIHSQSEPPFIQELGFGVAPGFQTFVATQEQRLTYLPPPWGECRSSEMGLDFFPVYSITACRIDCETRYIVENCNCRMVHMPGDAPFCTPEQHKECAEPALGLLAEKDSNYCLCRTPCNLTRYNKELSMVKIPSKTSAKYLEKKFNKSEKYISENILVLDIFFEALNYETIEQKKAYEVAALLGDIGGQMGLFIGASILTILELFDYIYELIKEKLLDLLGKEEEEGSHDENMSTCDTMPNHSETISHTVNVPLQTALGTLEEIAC
Description: Inhibition of pH 5.5-stimulated mouse ASIC2a homomer expressed in CHOK1 cells assessed as reduction in channel activation by VSD fluorescence assay. Format: cell-based.

Series [3] has as its target T3, Acid-sensing ion channel 1/2 (Mus musculus, UniProt Q6NXK8+Q925H0).
T3 sequence (Q6NXK8 whole entry): T1 sequence (Q6NXK8 whole entry)
T3 sequence (Q925H0 whole entry): T2 sequence (Q925H0 whole entry)
Put plainly: Inhibition of pH 6.25-stimulated mouse ASIC1a/2a […] expressed in CHOK1 cells assessed as reduction in channel activation by VSD fluorescence assay. Format: cell-based.

Series [4] can be described thus: Kinetic solubility of the compound at pH 7.4. Format: physicochemical. Particulars: buffer, read-out: Kinetic_solubility.
In a further series the target is albumin (Homo sapiens, UniProt P02768). Put plainly: Binding affinity to human serum albumin by NMR-based analysis. Format: ADME. Particulars: read-out: PPB (converted).
Sequence of albumin (P02768 whole entry): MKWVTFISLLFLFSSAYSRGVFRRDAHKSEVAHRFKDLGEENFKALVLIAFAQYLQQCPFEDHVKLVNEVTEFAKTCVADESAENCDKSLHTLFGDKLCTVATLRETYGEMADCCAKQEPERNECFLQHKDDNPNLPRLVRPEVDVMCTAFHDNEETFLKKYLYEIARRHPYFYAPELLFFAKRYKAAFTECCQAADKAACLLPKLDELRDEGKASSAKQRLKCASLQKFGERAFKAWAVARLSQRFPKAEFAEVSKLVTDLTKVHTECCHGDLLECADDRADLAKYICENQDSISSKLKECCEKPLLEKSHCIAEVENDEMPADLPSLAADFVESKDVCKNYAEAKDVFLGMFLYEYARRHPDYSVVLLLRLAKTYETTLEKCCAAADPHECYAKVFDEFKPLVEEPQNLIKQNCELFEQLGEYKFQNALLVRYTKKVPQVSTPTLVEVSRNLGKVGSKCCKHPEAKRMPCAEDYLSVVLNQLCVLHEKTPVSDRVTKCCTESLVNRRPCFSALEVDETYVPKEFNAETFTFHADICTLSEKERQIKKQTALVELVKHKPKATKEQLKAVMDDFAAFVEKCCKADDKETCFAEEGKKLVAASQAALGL
Series [5] has as its target Voltage-gated inwardly rectifying potassium channel KCNH2 (Homo sapiens, UniProt Q12809). Description: Inhibition of human ERG incubated for 4 hrs by fluorescence polarization assay. The gist of the method: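 Human ERG inhibition measured at concentrations up to 30 μM.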
Background: Polarisation of emitted light reports the rotation of a fluorescent probe.

The target in a further series is T4, Cytochrome P450 1A2 (Homo sapiens, UniProt P05177).
T4 sequence (P05177 whole entry): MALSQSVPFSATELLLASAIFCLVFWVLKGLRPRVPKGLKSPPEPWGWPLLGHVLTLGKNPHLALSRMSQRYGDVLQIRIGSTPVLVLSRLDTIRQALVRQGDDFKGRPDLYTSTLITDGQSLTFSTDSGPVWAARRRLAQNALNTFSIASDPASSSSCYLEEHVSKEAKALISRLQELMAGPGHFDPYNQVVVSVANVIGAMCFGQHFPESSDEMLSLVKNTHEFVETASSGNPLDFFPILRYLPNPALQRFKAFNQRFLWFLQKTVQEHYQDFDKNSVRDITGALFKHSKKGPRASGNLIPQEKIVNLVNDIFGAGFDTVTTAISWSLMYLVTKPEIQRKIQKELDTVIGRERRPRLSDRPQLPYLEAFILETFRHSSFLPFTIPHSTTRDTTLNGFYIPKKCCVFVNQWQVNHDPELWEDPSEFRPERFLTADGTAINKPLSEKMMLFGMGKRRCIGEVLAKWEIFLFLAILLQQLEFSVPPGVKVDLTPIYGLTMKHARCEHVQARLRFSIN
Description: Inhibition of CYP1A2 (unknown origin) using pro-luciferin substrates in presence of NADPH by firefly luciferase reporter gene based P450-Glo assay. Format: ADME. (A reporter such as luciferase makes a cellular process visible.)

Series [6] in a line: Clearance in NMRI mouse at 1 mg/kg, iv by LC-MS/MS analysis. Particulars: in vivo. Type of series: ADME, organism-based.
Series [7] is described as follows: Volume of distribution in NMRI mouse at 1 mg/kg, iv by LC-MS/MS analysis. Type of series: ADME, organism-based. Particulars: in vivo.
Series [8] can be described thus: Cmax in NMRI mouse at 3 mg/kg, po by LC-MS/MS analysis. Format: ADME, organism-based. Also noted: dose 3 mg/kg, route oral. Particulars: in vivo.
A short description of series [9]: Oral bioavailability in NMRI mouse at 3 mg/kg by LC-MS/MS analysis. Particulars: in vivo. Format: ADME, organism-based.
A short description of series [10]: Ratio of drug level in brain to plasma of NMRI mouse at 1 mg/kg, iv measured after 2 to 8 hrs post dose. Format: ADME, organism-based. Particulars: read-out: BPR.

≈ marks a conversion by molar mass, not a printed value.

The term IC50 denotes the concentration at which inhibition is half-maximal. The clearance is a measure of how efficiently the substance is removed, as volume per time. Higher therefore signals a high capacity for elimination. What is called Vd is the apparent volume that relates the amount in the body to the concentration in plasma or blood. A lower Vd goes with little distribution into tissue. A word on the Cmax: it is the maximum level reached in the sampled fluid or tissue. The term bioavailability denotes the share of a dose that reaches the circulation, judged against a reference dose that is usually intravenous. A low value points to little systemic uptake.

Sequence of Voltage-gated inwardly rectifying potassium channel KCNH2 (Q12809 whole entry): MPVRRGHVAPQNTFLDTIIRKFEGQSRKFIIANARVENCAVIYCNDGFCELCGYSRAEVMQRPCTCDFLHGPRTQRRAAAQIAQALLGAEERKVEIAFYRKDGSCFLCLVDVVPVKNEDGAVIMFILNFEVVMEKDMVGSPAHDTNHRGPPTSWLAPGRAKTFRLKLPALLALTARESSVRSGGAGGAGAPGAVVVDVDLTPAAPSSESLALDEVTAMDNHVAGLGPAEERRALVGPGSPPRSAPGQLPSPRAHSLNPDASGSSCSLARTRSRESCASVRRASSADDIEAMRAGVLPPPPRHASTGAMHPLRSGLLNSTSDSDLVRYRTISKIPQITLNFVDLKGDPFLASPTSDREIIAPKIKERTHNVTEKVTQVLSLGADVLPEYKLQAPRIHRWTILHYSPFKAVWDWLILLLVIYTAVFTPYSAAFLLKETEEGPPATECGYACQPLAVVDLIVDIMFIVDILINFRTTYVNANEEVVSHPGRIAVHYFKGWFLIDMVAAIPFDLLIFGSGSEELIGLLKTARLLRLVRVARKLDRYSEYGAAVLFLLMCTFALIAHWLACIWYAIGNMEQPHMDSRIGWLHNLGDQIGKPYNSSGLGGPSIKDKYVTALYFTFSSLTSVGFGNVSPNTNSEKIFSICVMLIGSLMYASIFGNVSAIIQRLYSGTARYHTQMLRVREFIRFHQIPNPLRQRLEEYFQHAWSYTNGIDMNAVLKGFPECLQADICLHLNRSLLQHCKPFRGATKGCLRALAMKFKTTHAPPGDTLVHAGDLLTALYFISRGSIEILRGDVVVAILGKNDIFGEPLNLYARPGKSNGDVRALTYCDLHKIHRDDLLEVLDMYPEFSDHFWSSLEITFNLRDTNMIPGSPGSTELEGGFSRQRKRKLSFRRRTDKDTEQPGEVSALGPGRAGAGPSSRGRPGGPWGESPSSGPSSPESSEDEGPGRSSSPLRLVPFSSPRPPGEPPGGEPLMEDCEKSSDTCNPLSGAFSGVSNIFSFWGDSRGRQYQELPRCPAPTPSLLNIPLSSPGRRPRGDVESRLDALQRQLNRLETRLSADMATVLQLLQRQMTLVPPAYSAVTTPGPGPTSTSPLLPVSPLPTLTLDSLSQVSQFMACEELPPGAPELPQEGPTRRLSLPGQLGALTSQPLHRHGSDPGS

Turning to `Cc1nn(-c2ccc3c(c2)NCC3)c(C)c1-c1ccc(F)cc1`, the IC50 in series [1], in [2] and in series [3] was > 30 µM each time.

Turning to `Cc1nn(-c2ccc(C#N)cc2)c(C)c1-c1ccc(F)cc1`, the IC50 in series [1], in [2] and in series [3] was > 30 µM in each case.

Take `Cc1nn(-c2ncnc3c2CNC3)c(C)c1-c1ccc(F)cc1`: the IC50 in [1] was > 30 µM; in series [2], 17 µM; in [3], > 30 µM; in [5] it was > 30 µM; at Cytochrome P450 1A2, 0.8 µM. Further, the solubility kinetic in [4] was determined as 32 µg/mL (≈ 103 µM). Further, the fraction unbound on albumin was 0.06. Further, in series [6], the clearance was 34 mL/min/kg. The same molecule returned a Vd in series [7] of 1.4 L/kg. The molecule further had a Cmax in series [8] of 2600 nM. The molecule also came in with a bioavailability in series [9] of 100%. Further, in series [10], the Kp came out at 1.3.

On to `Cc1nn(-c2ccc(CN)cn2)c(C)c1-c1ccc(F)cc1`, for which the IC50 in series [1] was > 30 µM; in series [2] it was 6.1 µM; in series [3] it was 8.5 µM.

On to `Cc1ccc(-c2c(C)nn(-c3ccc(CN)cc3)c2C)cc1F`, for which the IC50 in [1], in [2] and in series [3] was > 30 µM each time.

With `Cc1nn(-c2ccc(CCN)cc2)c(C)c1-c1ccc(F)cc1`, the IC50 in [1] is > 30 µM; in [2], 11.7 µM; in series [3], > 30 µM.

Turning to `Cc1nn(-c2ccc(CN)cc2)c(C)c1-c1ccc(Cl)cc1`, the IC50 in [1], in series [2] and in series [3] was > 30 µM each time.

Turning to `Cc1nn(-c2ccc(C(C)N)cc2)c(C)c1-c1ccc(F)cc1` (configuration not stated), the IC50 is > 30 µM in series [1], 8.7 µM in [2] and > 30 µM in series [3].

In the case of `Cc1nn(-c2ccc3c(c2)NCC3)c(C)c1-c1cccc(F)c1`, the IC50 in series [1], in series [2] and in series [3] was > 30 µM in each case.

Take `Cc1nn(-c2ncnc3c2CNC3)c(C)c1-c1cccc(F)c1`: the IC50 in series [1], in series [2] and in series [3] was > 30 µM each time.

Turning to `Cc1nn(-c2ccc(CN)cc2)c(C)c1-c1ccc(C(F)(F)F)cc1`, the half-maximal inhibitory concentration (IC50) in series [1], in series [2] and in [3] was > 30 µM throughout.

For the molecule `Cc1nn(-c2ccc(CN)cc2)c(C)c1-c1ccc(CN)cc1`, the IC50 in series [1], in series [2] and in series [3] was > 30 µM in each case.

For the molecule `Cc1nn(-c2ccc(CN)nc2)c(C)c1-c1ccc(F)cc1`, the IC50 in [1], in [2] and in series [3] was > 30 µM throughout.

Consider `Cc1nn(-c2ccc(CN)cc2)c(C)c1-c1ccc(F)cc1`, for which the IC50 is > 30 µM in series [1]; 18.9 µM in series [2]; 10.9 µM in [3]; > 30 µM in series [5]; 0.4 µM at Cytochrome P450 1A2. Moreover, in [4], the solubility kinetic came out at 73 µg/mL (≈ 247 µM). On albumin, the fraction unbound is 0.07. For the same molecule, the clearance in [6] came out at 224 mL/min/kg. In [7], the distribution volume (Vd) is 50.9 L/kg. In series [8], the peak level (Cmax) was 90 nM. In series [9], this molecule gave a bioavailability of 60%. Besides, in series [10], the Kp amounted to 61.

Consider `Cc1nn(Cc2ccc(CN)cc2)c(C)c1-c1ccc(F)cc1`, for which the figures for the IC50 in [1], in [2] and in series [3] were > 30 µM, 16.8 µM and > 30 µM, respectively.

Regarding `Cc1nn(-c2ncnc3c2CN(C)C3)c(C)c1-c1cccc(F)c1`, the IC50 in series [1], in series [2] and in series [3] was > 30 µM in each case.

`Cc1nn(-c2ccc3c(c2)CNC3)c(C)c1-c1cccc(F)c1`: the IC50 in series [1] is > 30 µM; in series [2], 9.9 µM; in [3], 11.3 µM.

Consider `COc1ccc(-c2c(C)nn(-c3ccc(CN)cc3)c2C)cc1`, for which the IC50 in [1] was > 30 µM; in series [2] it was 16.3 µM; in series [3], > 30 µM.

Turning to `Cc1nn(-c2cccc(CN)c2)c(C)c1-c1ccc(F)cc1`, the IC50 in series [1] is > 30 µM; in series [2] it was 15.6 µM; in [3], > 30 µM.

Turning to `Cc1nn(-c2ccc3c(c2)CNC3)c(C)c1-c1ccc(F)cc1`, the IC50 in [1] is > 30 µM; in [2], 8.2 µM; in [3] it was > 30 µM; in series [5], > 30 µM; on Cytochrome P450 1A2, 0.2 µM. Further, in series [4], the solubility kinetic came to 56 µg/mL (≈ 182 µM). Also, the fraction unbound on albumin was 0.05.

Regarding `Cc1ccc(-c2c(C)nn(-c3ccc(CN)cc3)c2C)cc1`, the IC50 is > 30 µM in series [1], 8.8 µM in [2] and > 30 µM in series [3].

For `Cc1ccc(-c2c(C)nn(-c3ccc(CN)cc3)c2C)cn1`, the IC50 in series [1], in [2] and in [3] was > 30 µM each time.

As for `Cc1nn(-c2ccc(CN)cc2)c(C)c1-c1cccc(F)c1`, the IC50 was > 30 µM in [1], 4.3 µM in series [2] and > 30 µM in series [3].

For `NCc1ccc(-n2cc(-c3ccc(F)cc3)cn2)cc1`, the half-inhibitory concentration (IC50) in [1], in [2] and in [3] was > 30 µM in each case.

Consider `N=C(N)c1ccc(/N=N/Nc2ccc(C(=N)N)cc2)cc1` [DIMINAZENE], for which the IC50 in [1] was 56.9 µM; in [2], 169 µM; in [3], 45.2 µM.
